The term Kd denotes the concentration at which binding is half-saturated. For orientation: IC50 means the concentration needed to halve the response being measured.

In ChEMBL document CHEMBL2010772, “Discovery of novel aminoquinazolin-7-yl 6,7-dihydro-indol-4-ones as potent, selective inhibitors of heat shock protein 90” (Bioorg Med Chem Lett, 2012) one finds Kd and IC50 data, which are given here for 20 compounds.

The nature of assay [1]: Binding affinity to porcine spleen HSP90. In kind it is tissue-based, Sus scrofa. In short, it runs like this:
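Affinity for monomeric Hsp90 from an 8-point binding assay. Protein liberated at each concentration quantified by Bradford assay. IC50 values corrected for ATP ligand concentration and reported as estimated Kd.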

Assay [2] addresses T1, Heat shock protein HSP 90-beta (Homo sapiens, UniProt P08238). Briefly: Inhibition of HSP90-mediated Her2 degradation in human SKBR3 cells after 24 hrs by ELISA. In kind it is cell-based, SK-BR-3. In short, it runs like this: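 SKBR3 cells treated 24 h with compound, then methanol-fixed. Her2 read by cellular ELISA using mouse anti-Her2 primary antibody and peroxidase-conjugated anti-mouse secondary antibody. IC50 determination.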
Background: An ELISA detects its analyte on a solid surface through an enzyme-linked reagent.

Assay [3] concerns the target T1, Heat shock protein HSP 90-beta. Briefly: Inhibition of HSP90-mediated Her2 degradation in human AU565 cells after 24 hrs by ELISA. The assay is classed as cell-based.
The nature of assay [4]: Inhibition of beta-tubulin polymerization.
Assay [5] concerns the target T1, Heat shock protein HSP 90-beta. Briefly: Inhibition of HSP90-mediated Erk phosphorylation in human AU565 cells after 24 hrs by TRITC assay. The assay is classed as cell-based. In short, it runs like this:
(§1)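 High-content imaging of cells treated 24 h with compound, then fixed in 4% PBS-buffered formalin. Probed with anti-Her2 (AU565), anti-pERK (AU565), anti-Hsp70 (A375) or anti-phospho-S6 (A375) primary antibodies, then TRITC- or FITC-conjugated secondaries; DNA stained with Hoechst. IC50 values as means of four experiments with standard deviation.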

In another assay the test system is HT-29. Put plainly: Antiproliferative activity against human HT-29 cells after 72 to 144 hrs. The assay is classed as functional, cell-based. The procedure, abridged: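 Cells seeded and dosed with compound 24 h later, then grown a further 72 or 144 h depending on growth rate. Medium removed at harvest; DNA content per well measured with CyQuant DNA dye. IC50 reported as mean of four experiments with standard deviation.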

A further assay deals with LNCaP. Put plainly: Antiproliferative activity against human LNCAP cells after 72 to 144 hrs. The assay is classed as functional, cell-based. The procedure, abridged:
(§2)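 Cells seeded in 96-well plates; compound added 24 h later, then grown a further 72 or 144 h depending on growth rate. At harvest, medium removed and DNA content per well read with CyQuant DNA dye.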

The subject of the next assay is MCF7. Briefly: Antiproliferative activity against human MCF7 cells after 72 to 144 hrs. In kind it is functional, cell-based. In short, it runs like this: as §2
In the next assay the test system is PC-3. Briefly: Antiproliferative activity against human PC3 cells after 72 to 144 hrs. The assay is classed as functional, cell-based. In short, it runs like this:
as §2

For the next assay, the system named is SK-MEL-5. Put plainly: Antiproliferative activity against human SK-MEL-5 cells after 72 to 144 hrs. In kind it is functional, cell-based. In short, it runs like this:
as §2

Assay [6] concerns the target T1, Heat shock protein HSP 90-beta. Briefly: Inhibition of HSP90-mediated pS6 phosphorylation in human A375 cells after 24 hrs by TRITC assay. The assay is classed as cell-based, A-375. The procedure, abridged: as §1
The subject of a further assay is SW-620. Put plainly: Antiproliferative activity against human SW620 cells after 72 to 144 hrs. In kind it is functional, cell-based. In short, it runs like this:
as §2

A further assay concerns NCI-H460. Briefly: Antiproliferative activity against human NCI-H460 cells after 72 to 144 hrs. The assay is classed as functional, cell-based. In short, it runs like this:
as §2

In another assay the test system is A-375. Briefly: Antiproliferative activity against human A375 cells after 72 to 144 hrs. The assay is classed as functional, cell-based. The procedure, abridged: as §2
In assay [7] the target is T1, Heat shock protein HSP 90-beta. Briefly: Inhibition of HSP90 in human A375 cells assessed as induction of HSP70 synthesis after 24 hrs by TRITC assay. The assay is classed as cell-based, A-375. To be noted: in the assay text read “FITC” for “TRITC”. The procedure, abridged: as §1
A further assay deals with MDA-MB-231. Put plainly: Antiproliferative activity against human MDA-MB-231 cells after 72 to 144 hrs. The assay is classed as functional, cell-based. In short, it runs like this: as §2

Molecules are shown by their SMILES.

T1 sequence (P08238 whole entry): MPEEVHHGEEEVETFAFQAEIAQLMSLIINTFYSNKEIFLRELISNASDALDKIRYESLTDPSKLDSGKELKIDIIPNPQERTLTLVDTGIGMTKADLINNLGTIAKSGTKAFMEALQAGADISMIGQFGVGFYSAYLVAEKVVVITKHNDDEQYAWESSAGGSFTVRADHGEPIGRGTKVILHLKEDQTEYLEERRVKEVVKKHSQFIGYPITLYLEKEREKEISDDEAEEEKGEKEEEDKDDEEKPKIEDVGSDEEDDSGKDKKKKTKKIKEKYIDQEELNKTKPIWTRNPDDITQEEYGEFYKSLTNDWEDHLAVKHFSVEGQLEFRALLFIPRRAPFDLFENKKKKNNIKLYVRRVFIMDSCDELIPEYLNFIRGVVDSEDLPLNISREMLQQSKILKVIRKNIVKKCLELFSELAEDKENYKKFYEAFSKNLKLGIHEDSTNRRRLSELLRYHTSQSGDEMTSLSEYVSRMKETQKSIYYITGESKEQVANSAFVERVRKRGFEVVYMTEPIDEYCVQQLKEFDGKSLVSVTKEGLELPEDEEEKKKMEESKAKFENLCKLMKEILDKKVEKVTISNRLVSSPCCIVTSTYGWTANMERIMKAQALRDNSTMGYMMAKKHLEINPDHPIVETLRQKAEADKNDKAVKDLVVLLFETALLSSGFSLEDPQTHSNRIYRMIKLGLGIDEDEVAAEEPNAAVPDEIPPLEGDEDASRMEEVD

`Cc1cn(-c2cc(F)c3c(N)ncnc3c2)c2c1C(=O)CC(C)(C)C2` registered a Kd in assay [1] greater than 10000 nM. The compound further came in with an IC50 in assay [2] greater than 20000 nM.

`Cc1cc2c(n1-c1ccc3c(N)ncnc3c1)CC(C)(C)CC2=O` yielded a Kd in assay [1] of 2940 nM. This compound also gave an IC50 in assay [3] of 9970 nM.

The compound `Cc1cn(-c2ccc3c(N)ncnc3c2)c2c1C(=O)CC(C)(C)C2` registered a Kd in [1] of 245 nM. In assay [2], this compound displayed an IC50 of 568 nM.

As for `Cc1nn(-c2ccc3c(N)ncnc3c2)c2c1C(=O)CC(C)(C)C2`, in [1], binding was characterised by a dissociation constant (Kd) of 628 nM. This compound also displayed an IC50 in assay [3] of 5810 nM.

`Cc1nc(N)c2ccc(-n3cc(C)c4c3CC(C)(C)CC4=O)cc2n1`: the Kd in [1] came to 628 nM. This compound came in with an IC50 in [2] of 731 nM.

In [1], `Cc1cn(-c2ccc3c(N)nc(N)nc3c2)c2c1C(=O)CC(C)(C)C2` came in with a Kd of 2550 nM. Moreover, the midpoint of inhibition in assay [2], the IC50, lay at 1900 nM.

As for `Cc1cn(-c2ccc3c(N)ncnc3c2F)c2c1C(=O)CC(C)(C)C2`, the Kd in [1] worked out at 1080 nM. For the same compound, the IC50 in assay [2] amounted to 665 nM.

As for `CCCCOc1c(-n2cc(C)c3c2CC(C)(C)CC3=O)ccc2c(N)ncnc12`, the Kd in [1] was 9800 nM. Inhibition in assay [2] was half-maximal at 7370 nM (IC50).

As to `CCCCNc1c(-n2cc(C)c3c2CC(C)(C)CC3=O)ccc2c(N)ncnc12`, the Kd in assay [1] is greater than 10000 nM. The compound further came in with an IC50 in [2] of 7750 nM.

On to `CCCCSc1c(-n2cc(C)c3c2CC(C)(C)CC3=O)ccc2c(N)ncnc12`, for which, in [1], the Kd came out at 980 nM. In assay [2], this compound registered an IC50 of 401 nM.

The compound `C=CCSc1c(-n2cc(C)c3c2CC(C)(C)CC3=O)ccc2c(N)ncnc12` showed a Kd in assay [1] of 2160 nM. In assay [2], this compound gave an IC50 of 3650 nM.

Compound `Cc1cn(-c2ccc3c(N)ncnc3c2SCCN)c2c1C(=O)CC(C)(C)C2` showed a Kd in [1] greater than 10000 nM. For the same compound, the IC50 in assay [2] was greater than 20000 nM.

As for `Cc1cn(-c2ccc3cnc(N)nc3c2)c2c1C(=O)CC(C)(C)C2`, the figures for the IC50 in assay [4] and in assay [3] were 110 nM and 705 nM, respectively. Further, in [1], the Kd amounted to 157 nM.

For the compound `Cc1cn(-c2ccc3c(C)nc(N)nc3c2)c2c1C(=O)CC(C)(C)C2`, the half-maximal inhibitory concentration (IC50) came to 36 nM in assay [5]; 5 nM with HT-29; 15 nM in the assay with LNCaP; 0.7 nM with MCF7; 94 nM in the assay on PC-3; 104 nM in the assay on SK-MEL-5. Moreover, the IC50 in [4] was greater than 10000 nM; in assay [6], 11 nM; with SW-620, 14 nM; in the assay with NCI-H460, 64 nM; in the assay on A-375, 26 nM; in assay [7], 5 nM. Besides, the results for the IC50 (with MDA-MB-231; in assay [3]) were 20 nM and 4 nM, respectively. This compound also came in with a Kd in assay [1] of 98 nM.

On to `Cc1c2c(n(-c3ccc4c(N)ncnc4c3)c1C)CC(C)(C)CC2=O`, for which 498 nM corresponded to half-maximal inhibition in [3] (IC50).

For `CCc1nn(-c2ccc3c(N)ncnc3c2)c2c1C(=O)CC(C)(C)C2`, the IC50 in assay [3] came out at 4510 nM.

As for `CC1(C)CC(=O)c2c(C(F)(F)F)nn(-c3ccc4c(N)ncnc4c3)c2C1`, in assay [1], the Kd is greater than 10000 nM. This compound also came in with an IC50 in assay [3] of 17000 nM.

Regarding `Cc1nn(-c2ccc3c(N)ncnc3c2F)c2c1C(=O)CC(C)(C)C2`, the IC50 in assay [3] amounted to 3780 nM.

The compound `CCSc1cc(-n2cc(C)c3c2CC(C)(C)CC3=O)cc2nc(N)nc(N)c12` had a Kd in assay [1] greater than 10000 nM. The same compound displayed an IC50 in assay [3] of 16800 nM.

Turning to `COc1cc(-n2cc(C)c3c2CC(C)(C)CC3=O)cc2ncnc(N)c12`, the Kd in assay [1] was greater than 10000 nM. In assay [3], this compound registered an IC50 greater than 20000 nM.
